Assay results published in ChEMBL document CHEMBL4130578, “Synthesis, biological evaluation and structure-activity relationship studies of hederacolchiside E and its derivatives as potential anti-Alzheimer agents” (Eur J Med Chem, 2018).
Active and inactive are the calls of the source. The rule behind the calls is not given here.

Tests used:
PC-12 [1] = test: Cytoprotection against H2O2-induced cell injury in rat PC12 cells assessed as increase in cell viability at 20 uM preincubated for 12 hrs followed by H2O2 addition measured after 12 hrs by MTT assay; assay type: functional, cell-based
Outline: (§1)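 PC12 cells grown in RPMI-1640 with 15% FBS and penicillin/streptomycin, subcultured every 2 days and cultured 8 days before use. Cells seeded at 1 × 10^4/well, after 12 h pretreated with compound 12 h, then exposed to 200 µM H2O2 for 12 h. MTT added for 4 h, formazan dissolved in DMSO, OD 490 nm read. Viability given as % of untreated control, mean ± SD, n = 3, ANOVA with Dunnett's test.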

PC-12 [2] = test: Cytoprotection against H2O2-induced cell injury in rat PC12 cells assessed as increase in cell viability at 1 to 50 uM preincubated for 12 hrs followed by H2O2 addition measured after 12 hrs by MTT assay; assay type: functional, cell-based; outline: as §1
PC-12 [3] = test: Cytoprotection against amyloid beta (1 to 42)-induced cell injury in rat PC12 cells assessed as cell viability at 10 uM preincubated for 12 hrs followed by amyloid beta (1 to 42) addition measured after 12 hrs by MTT assay (reference value: 55.3 +/- 1.5%); assay type: functional; conditions: read-out: Activity
PC-12 [4] = test: Cytoprotection against amyloid beta (1 to 42)-induced cell injury in rat PC12 cells assessed as cell viability at 50 uM preincubated for 12 hrs followed by amyloid beta (1 to 42) addition measured after 12 hrs by MTT assay (reference value: 55.3 +/- 1.5%); assay type: functional; conditions: read-out: Activity

CC1=NN(c2ccccc2)C(=O)C1
Activity (PC-12 [1]): Active

C[C@@H]1O[C@@H](O[C@H]2[C@H](O[C@H]3CC[C@]4(C)[C@H]5CC=C6[C@@H]7CC(C)(C)CC[C@]7(C(=O)O[C@@H]7O[C@H](CO)[C@@H](O[C@@H]8O[C@@H](C)[C@H](O)[C@@H](O)[C@H]8O)[C@H](O)[C@H]7O)CC[C@@]6(C)[C@]5(C)CC[C@H]4C3(C)C)OC[C@H](O[C@@H]3O[C@H](CO)[C@@H](O)[C@H](O)[C@H]3O)[C@@H]2O)[C@H](O)[C@H](O)[C@H]1O
Activity (PC-12 [2]): Active
viability at 10 µM (PC-12 [3]): 59.3%
viability at 50 µM (PC-12 [4]): 63.3%
